Data published in ChEMBL document CHEMBL2146383, “Identification of an Orally Bioavailable, Potent, and Selective Inhibitor of GlyT1” (ACS Med Chem Lett, 2010).
pIC50: −log10 of the molar value. Calls of active or inactive are those of the source.

Assays:
[1] = biological target: T1, Sodium- and chloride-dependent glycine transporter 1 (Homo sapiens, UniProt P48067); assay: Inhibition of human GlyT1a after 15 mins
T1 sequence (P48067 whole entry): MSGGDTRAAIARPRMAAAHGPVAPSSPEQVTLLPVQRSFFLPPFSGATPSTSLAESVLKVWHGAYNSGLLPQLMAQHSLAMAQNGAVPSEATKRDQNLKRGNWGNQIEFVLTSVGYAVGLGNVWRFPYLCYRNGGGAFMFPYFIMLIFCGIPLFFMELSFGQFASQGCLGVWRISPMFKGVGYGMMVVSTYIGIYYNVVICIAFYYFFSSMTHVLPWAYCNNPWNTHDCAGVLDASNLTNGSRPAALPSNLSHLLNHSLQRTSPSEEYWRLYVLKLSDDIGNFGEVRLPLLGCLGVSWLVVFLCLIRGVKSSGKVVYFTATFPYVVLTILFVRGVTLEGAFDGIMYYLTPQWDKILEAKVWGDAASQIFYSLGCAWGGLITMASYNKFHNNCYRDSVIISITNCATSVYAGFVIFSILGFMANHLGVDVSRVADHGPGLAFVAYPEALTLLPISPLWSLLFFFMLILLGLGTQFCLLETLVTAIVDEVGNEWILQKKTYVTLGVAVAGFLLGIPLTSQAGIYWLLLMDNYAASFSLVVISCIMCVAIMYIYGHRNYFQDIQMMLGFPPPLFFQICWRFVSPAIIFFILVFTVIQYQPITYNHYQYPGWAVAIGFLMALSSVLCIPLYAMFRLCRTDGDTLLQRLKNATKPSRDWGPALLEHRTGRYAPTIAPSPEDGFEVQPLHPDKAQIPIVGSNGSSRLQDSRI
Method in brief: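 Human GlyT1, hGlyT1a isoform; IC50 taken as the average of at least two measurements.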

[2] = Metabolic stability in human liver microsomes assessed as compound turnover at 1 uM after 15 mins; type: ADME, Microsome; details: read-out: Drug metabolism
Method in brief: (§1)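 Test compound at 1 μM incubated with human or rat liver microsomes (0.5 mg/mL protein) at 37 °C for 15 min; turnover measured.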

[3] = Metabolic stability in rat liver microsomes assessed as compound turnover at 1 uM after 15 mins; type: ADME, Microsome; details: read-out: Drug metabolism; method in brief: as §1
[4] = Ratio of drug level in brain to plasma in rat at 10 mg/kg, po; type: ADME, organism-based; design: dose 10 mg/kg, route oral; details: read-out: BPR
Cytochrome P450 2C9 = Cytochrome P450 2C9 (Homo sapiens, UniProt P11712); assay: Inhibition of CYP2C9; type: ADME
Liver = assay: Covalent binding affinity at liver protein in rat at 20 mg/kg, po after 6 hrs; type: ADME, organism-based; design: dose 20 mg/kg, route oral; details: in vivo
Method in brief: (§2)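 Rats dosed orally at 20 mg/kg; liver and plasma proteins sampled 6 h postdose; covalently bound drug-derived material expressed as pmol equiv/mg protein.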

Plasma [5] = assay: Covalent binding affinity in rat plasma at 20 mg/kg, po after 6 hrs; type: ADME, organism-based; design: dose 20 mg/kg, route oral; details: in vivo; method in brief: as §2
Cytochrome P450 2D6 = Cytochrome P450 2D6 (Homo sapiens, UniProt P10635); assay: Inhibition of CYP2D6; type: ADME
Brain = assay: Receptor occupancy at Glyt1 in rat brain at 10 mg/kg, po; type: functional
Cytochrome P450 3A4 = Cytochrome P450 3A4 (Homo sapiens, UniProt P08684); assay: Inhibition of CYP3A4; type: ADME
Plasma [6] = assay: Receptor occupancy at Glyt1 in rat plasma at 10 mg/kg, po; type: functional
[7] = Tmax in rat at 1 mg/kg, po and 1 mg/kg, iv; type: ADME, organism-based; details: in vivo
Method in brief: (§3)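 Rat PK: 1.0 mg/kg iv and po, oral arm as 0.5% methocel suspension; plasma Cl, Vd(ss), T1/2, F, Cmax (μM) and Tmax determined.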

[8] = Cmax in rhesus monkey at 1 mg/kg, po and 1 mg/kg, iv; type: ADME, organism-based, Macaca mulatta; details: in vivo
Method in brief: (§4)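 Rhesus monkey pharmacokinetics after 1.0 mg/kg by both iv and oral routes; reported parameters are Cl, Vd(ss), T1/2, F, Cmax (μM) and Tmax.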

[9] = Oral bioavailability in rat at 1 mg/kg; type: ADME, organism-based; details: in vivo; method in brief: as §3
Rattus norvegicus [10] = assay: Inhibition of PCP-induced cognitive deficit in extra dimensional shift in intra/extra dimensional rat model of executive function at 3 mg/kg, po; type: functional, organism-based; design: dose 3 mg/kg
Method in brief: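 Rats given subchronic PCP to impair attentional set shifting, then dosed 3 mg/kg po; all ID/ED discriminations run, with trials to criterion scored for the extra-dimensional shift; significance at p < 0.05 versus PCP and vehicle groups.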

[11] = Volume of distribution at steady state in dog at 1 mg/kg, po and 1 mg/kg, iv; type: ADME, organism-based, Canis lupus familiaris; details: in vivo, read-out: Vdss
Method in brief: (§5)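 Dog PK: single 1.0 mg/kg dose given iv and po; oral dosing in 0.5% methocel suspension. Clearance, Vd(ss), half-life, oral bioavailability (F), Cmax (μM) and Tmax derived from the plasma profiles.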

[12] = Half life in rat at 1 mg/kg, po and 1 mg/kg, iv; type: ADME, organism-based; details: in vivo; method in brief: as §3
[13] = Clearance in dog at 1 mg/kg, po and 1 mg/kg, iv; type: ADME, organism-based, Canis lupus familiaris; details: in vivo; method in brief: as §5
Rhesus monkey = assay: Receptor plasma occupancy at Glyt1 in rhesus monkey pons assessed as inhibition of [18F]MK-6577 uptake administered as iv bolus plus infusion by PET imaging; type: functional, Macaca mulatta
Method in brief: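 Rhesus monkeys (~10 kg) sedated with ketamine 10 mg/kg im, induced with propofol 5 mg/kg iv, and maintained on propofol 0.4 mg/kg/min. Compound given iv as bolus plus infusion in EtOH:H2O:PEG400 (10:40:50); ~5 mCi [18F]MK-6577 injected 1 h into the infusion. Dynamic PET scans compared baseline and blockade uptake to derive an occupancy versus plasma concentration curve and plasma Occ50.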

[14] = Cmax in dog at 1 mg/kg, po and 1 mg/kg, iv; type: ADME, organism-based, Canis lupus familiaris; details: in vivo; method in brief: as §5
[15] = Clearance in rat at 1 mg/kg, po and 1 mg/kg, iv; type: ADME, organism-based; details: in vivo; method in brief: as §3
Mus musculus = organism: Mus musculus; assay: Binding affinity to mouse P-gp
[16] = Clearance in rhesus monkey at 1 mg/kg, po and 1 mg/kg, iv; type: ADME, organism-based, Macaca mulatta; details: in vivo; method in brief: as §4
[17] = Tmax in rhesus monkey at 1 mg/kg, po and 1 mg/kg, iv; type: ADME, organism-based, Macaca mulatta; details: in vivo; method in brief: as §4
Rattus norvegicus [18] = assay: Covalent binding in rat at 20 mg/kg, po after 6 hrs; type: ADME, organism-based; design: dose 20 mg/kg, route oral; details: in vivo; method in brief: as §2
Rattus norvegicus [19] = assay: Inhibition of GlyTl in rat frontal cortex assessed as increase in extracellular glycine level at 20 mg/kg, po up to 4 hrs relative to baseline; type: functional; design: scale not given: the % may be the effect or the level left
Method in brief: (§6)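 Microdialysis probe placed in rat frontal cortex; extracellular glycine sampled up to 4 h after oral dosing at 3 or 20 mg/kg; peak glycine efflux given as % of basal level, mean ± SEM.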

Rattus norvegicus [20] = assay: Inhibition of GlyTl in rat frontal cortex assessed as increase extracellular glycine level after 3 mg/kg, po up to 4 hrs relative to baseline; type: functional; design: scale not given: the % may be the effect or the level left; method in brief: as §6
[21] = Volume of distribution at steady state in rat at 1 mg/kg, po and 1 mg/kg, iv; type: ADME, organism-based; details: in vivo, read-out: Vdss; method in brief: as §3
[22] = Tmax in dog at 1 mg/kg, po and 1 mg/kg, iv; type: ADME, organism-based, Canis lupus familiaris; details: in vivo; method in brief: as §5
[23] = Half life in dog at 1 mg/kg, po and 1 mg/kg, iv; type: ADME, organism-based, Canis lupus familiaris; details: in vivo; method in brief: as §5
[24] = Cmax in rat at 1 mg/kg, po and 1 mg/kg, iv; type: ADME, organism-based; details: in vivo; method in brief: as §3
Homo sapiens = organism: Homo sapiens; assay: Binding affinity to human P-gp
[25] = Half life in rhesus monkey at 1 mg/kg, po and 1 mg/kg, iv; type: ADME, organism-based, Macaca mulatta; details: in vivo; method in brief: as §4
[26] = Oral bioavailability in dog at 1 mg/kg; type: ADME, organism-based, Canis lupus familiaris; details: in vivo; method in brief: as §5
[27] = Oral bioavailability in rhesus monkey at 1 mg/kg; type: ADME, organism-based, Macaca mulatta; details: in vivo; method in brief: as §4
[28] = Volume of distribution at steady state in rhesus monkey at 1 mg/kg, po and 1 mg/kg, iv; type: ADME, organism-based, Macaca mulatta; details: in vivo, read-out: Vdss; method in brief: as §4

Sequence of Cytochrome P450 2C9 (P11712 whole entry): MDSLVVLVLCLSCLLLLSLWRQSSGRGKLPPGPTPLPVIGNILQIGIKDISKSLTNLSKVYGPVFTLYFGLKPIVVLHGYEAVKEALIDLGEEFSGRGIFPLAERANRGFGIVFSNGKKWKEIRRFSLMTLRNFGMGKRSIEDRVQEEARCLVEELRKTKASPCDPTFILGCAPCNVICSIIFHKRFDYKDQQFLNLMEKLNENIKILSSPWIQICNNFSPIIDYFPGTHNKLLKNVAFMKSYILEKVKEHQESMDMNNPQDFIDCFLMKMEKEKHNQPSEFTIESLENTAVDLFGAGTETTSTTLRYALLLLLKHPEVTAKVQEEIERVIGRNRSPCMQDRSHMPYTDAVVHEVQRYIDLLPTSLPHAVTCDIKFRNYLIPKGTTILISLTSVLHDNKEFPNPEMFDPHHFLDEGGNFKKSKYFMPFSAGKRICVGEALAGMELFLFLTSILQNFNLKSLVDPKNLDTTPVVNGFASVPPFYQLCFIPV
Sequence of Cytochrome P450 2D6 (P10635 whole entry): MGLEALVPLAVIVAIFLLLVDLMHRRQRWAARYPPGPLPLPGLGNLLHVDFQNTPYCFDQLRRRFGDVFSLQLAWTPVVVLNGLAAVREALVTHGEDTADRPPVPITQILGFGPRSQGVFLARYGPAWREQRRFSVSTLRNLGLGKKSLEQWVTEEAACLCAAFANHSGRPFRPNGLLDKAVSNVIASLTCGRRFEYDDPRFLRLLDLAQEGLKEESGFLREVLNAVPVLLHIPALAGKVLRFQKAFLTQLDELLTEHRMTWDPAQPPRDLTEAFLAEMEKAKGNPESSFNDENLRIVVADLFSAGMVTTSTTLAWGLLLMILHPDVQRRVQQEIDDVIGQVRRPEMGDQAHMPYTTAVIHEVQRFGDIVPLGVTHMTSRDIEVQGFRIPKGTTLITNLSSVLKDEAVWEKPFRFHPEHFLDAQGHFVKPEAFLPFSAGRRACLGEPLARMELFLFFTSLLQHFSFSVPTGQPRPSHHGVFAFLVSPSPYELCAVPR
Sequence of Cytochrome P450 3A4 (P08684 whole entry): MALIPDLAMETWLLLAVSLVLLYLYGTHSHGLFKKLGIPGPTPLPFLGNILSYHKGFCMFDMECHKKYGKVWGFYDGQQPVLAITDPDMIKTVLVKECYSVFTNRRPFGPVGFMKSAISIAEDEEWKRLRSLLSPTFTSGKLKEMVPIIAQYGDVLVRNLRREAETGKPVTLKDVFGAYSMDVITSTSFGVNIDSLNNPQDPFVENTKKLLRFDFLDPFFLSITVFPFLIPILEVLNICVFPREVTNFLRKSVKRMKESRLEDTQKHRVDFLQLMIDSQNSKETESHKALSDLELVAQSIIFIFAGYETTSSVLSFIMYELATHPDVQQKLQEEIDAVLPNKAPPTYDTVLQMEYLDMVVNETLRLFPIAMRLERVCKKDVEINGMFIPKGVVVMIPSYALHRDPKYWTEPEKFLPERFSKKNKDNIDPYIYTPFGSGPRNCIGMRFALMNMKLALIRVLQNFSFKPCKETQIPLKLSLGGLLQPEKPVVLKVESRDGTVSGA

## Cc1nnc(S(=O)(=O)[C@H]2CC[C@@](CNC(=O)c3ccc(Cl)cc3Cl)(CC3CC3)CC2)s1
[1]
  pIC50: 5.48

## Cc1cc(S(=O)(=O)[C@H]2CC[C@](CNC(=O)c3ccc(Cl)cc3Cl)(CC3CC3)CC2)no1
[2]
  metabolised at 0.25 h, 1 µM: 40%
[1]
  pIC50: 8.14
[3]
  metabolised at 0.25 h, 1 µM: 41%

## Cn1cc(S(=O)(=O)[C@H]2CC[C@@](CNC(=O)c3ccc(Cl)cc3Cl)(CC3CC3)CC2)nn1
[4]
  Kp: 0.1

## CS(=O)(=O)[C@H]1CC[C@](CNC(=O)c2ccc(Cl)cc2Cl)(CC2CC2)CC1
[1]
  pIC50: 5.48

## CCS(=O)(=O)[C@H]1CC[C@@](CNC(=O)c2ccc(Cl)cc2Cl)(CC2CC2)CC1
[1]
  pIC50: 5.88

## O=C(NC[C@]1(CC2CC2)CC[C@@H](S(=O)(=O)c2cnn[nH]2)CC1)c1ccc(Cl)cc1Cl
[1]
  pIC50: 5.52
Cytochrome P450 2C9
  pIC50: 8.00

## CCS(=O)(=O)N1CCC(CNC(=O)c2ccc(Cl)cc2Cl)(CC2CC2)CC1
[1]
  pIC50: 7.59
Liver
  PB: 153 pmolequiv/mg
Plasma [5]
  Activity: 214 pmolequiv/mg

## CCCS(=O)(=O)[C@H]1CC[C@@](CNC(=O)c2ccc(Cl)cc2Cl)(CC2CC2)CC1
[1]
  pIC50: 5.79

## Cc1cc(S(=O)(=O)[C@H]2CC[C@@](CNC(=O)c3ccc(Cl)cc3Cl)(CC3CC3)CC2)no1
[2]
  metabolised at 0.25 h, 1 µM: 35%
[1]
  pIC50: 8.07
[3]
  metabolised at 0.25 h, 1 µM: 51%

## CCS(=O)(=O)[C@H]1CC[C@](CNC(=O)c2ccc(Cl)cc2Cl)(CC2CC2)CC1
[1]
  pIC50: 6.88

## Cn1cc(S(=O)(=O)[C@H]2CC[C@](CNC(=O)c3ccc(Cl)cc3Cl)(CC3CC3)CC2)nn1
Cytochrome P450 2D6
  pIC50: < 5.00
Brain
  Occ50: 0.2 µM
Cytochrome P450 2C9
  pIC50: < 5.00
[4]
  Kp: 0.16
Cytochrome P450 3A4
  pIC50: < 5.00
Plasma [6]
  Occ50: 1.2 µM

## O=C(NC[C@]1(CC2CC2)CC[C@H](S(=O)(=O)c2c[nH]nn2)CC1)c1ccc(Cl)cc1Cl
[1]
  pIC50: 5.52
Cytochrome P450 2C9
  inhibition (INH): Active

## O=C(NC[C@]1(CC2CC2)CC[C@H](S(=O)(=O)CC2CCC2)CC1)c1ccc(Cl)cc1Cl
[1]
  pIC50: 6.20

## CCCS(=O)(=O)[C@H]1CC[C@](CNC(=O)c2ccc(Cl)cc2Cl)(CC2CC2)CC1
[2]
  metabolised at 0.25 h, 1 µM: 55%
[1]
  pIC50: 7.43
[3]
  metabolised at 0.25 h, 1 µM: 53%

## Cc1ccc(S(=O)(=O)[C@H]2CC[C@@](CNC(=O)c3ccc(Cl)cc3Cl)(CC3CC3)CC2)nn1
[2]
  metabolised at 0.25 h, 1 µM: 35%
[1]
  pIC50: 7.54
[3]
  metabolised at 0.25 h, 1 µM: 40%

## O=C(NC[C@]1(CC2CC2)CC[C@H](S(=O)(=O)CC2CC2)CC1)c1ccc(Cl)cc1Cl
[7]
  Tmax: 0.8 h
[8]
  Cmax: 40 nM
[2]
  metabolised at 0.25 h, 1 µM: 35%
[9]
  bioavailability: 65%
Rattus norvegicus [10]
  inhibition: Active
[1]
  pIC50: 7.54
[11]
  Vd: 3.1 L/kg
[12]
  half-life: 2.4 h
[13]
  clearance: 4.9 mL/min/kg
Rhesus monkey
  Occ50: 120 nM
[14]
  Cmax: 1390 nM
[15]
  clearance: 36 mL/min/kg
Mus musculus
  Activity: inactive
[16]
  clearance: 24 mL/min/kg
[17]
  Tmax: 2.7 h
Rattus norvegicus [18]
  PB: < 25 pmolequiv/mg
Rattus norvegicus [19]
  Activity: 184%
Rattus norvegicus [20]
  Activity: 151%
[21]
  Vd: 4.1 L/kg
[22]
  Tmax: 1 h
[3]
  metabolised at 0.25 h, 1 µM: 40%
[23]
  half-life: 10 h
[24]
  Cmax: 140 nM
[4]
  Kp: 2.3
Homo sapiens
  Activity: inactive
[25]
  half-life: 1.5 h
[26]
  bioavailability: 48%
Plasma [6]
  Occ50: 0.35 µM
[27]
  bioavailability: 2%
[28]
  Vd: 2.3 L/kg
